Test results taken from publication PMC9202693 (The Journal of General Physiology, 2022).
Entries after “also recorded” stand apart in the source; their conditions may differ. Where two headings read alike, the source gives them in different places. Positions of bridges follow the written chain, without caps; N, C: chain ends. Residues, ends and D or L forms follow the SMILES beside them. No end group written: not given here.

Columns and labels:
KV1.3 [1] = molecular target: T1, KV1.3 (Homo sapiens, UniProt P22001); type: cell-based
Procedure, shortened: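 PBMCs from healthy donors were cultured 3–6 days in RPMI 1640 with 10% FBS and PHA (2, 5 or 10 µg/ml) to raise KV1.3. Whole-cell currents were evoked by 15-ms pulses to +50 mV from −120 mV every 15 s at 20–25°C, with gravity perfusion. Remaining current fraction was peak I/I0 at equilibrium block. Points (3–5 records each) were Hill-fitted for Kd and H. Perfusion control was 10 mM TEA+; wash-out used toxin-free solution.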

CD4^+ TEM lymphocytes [2] = assay: LDH cytotoxicity assay; type: cell-based, human; settings: for cytotoxicity (LDH): 24 h culture, 1.5 μM Cm28 or 50 nM rMgTx, quiescent or TCR-activated cells, three independent experiments
Procedure, shortened: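 CD4+ TEM cells, unstimulated or anti-CD3-stimulated, were cultured 24 h with or without test peptide. Medium samples were mixed with LDH reaction substrate for 30 min in the dark, then stop solution was added. Activity was taken as A490 minus A680, and percent cytotoxicity was calculated against controls. Spontaneous and maximum controls were sterile water and lysis buffer (45 min, 37°C). Positive control: 50 mM NaN3. Three donors, two technical repeats, mean ± SEM.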

KV1.2 [3] = molecular target: T2, KV1.2 (Homo sapiens, UniProt P16389); assay: Whole-cell patch-clamp block of KV1.2 current, transiently transfected CHO cells; type: cell-based
Procedure, shortened: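 hKV1.2 was expressed transiently in CHO cells, and GFP-positive cells were recorded 24–36 h after transfection. Whole-cell currents were evoked by 15-ms pulses to +50 mV from −120 mV every 15 s at 20–25°C, with leak below 10%, using gravity perfusion. RCF was peak I/I0 at equilibrium block.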

KV1.2 [4] = molecular target: T2, KV1.2; assay: Binding kinetics of Cm28 block of KV1.2; type: cell-based
Procedure, shortened: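 KV1.2 transiently transfected into CHO cells; GFP-positive cells recorded 24–36 h post-transfection by whole-cell voltage clamp. Normal bath (mM): 145 NaCl, 5 KCl, 2.5 CaCl2, 1 MgCl2, 5.5 glucose, 10 HEPES, pH 7.35. 15-ms pulses to +50 mV from Vh −120 mV every 15 s with 2 nM toxin. Normalized peak current versus time fitted single-exponentially for wash-in/wash-out (τon, τoff); kon, koff from bimolecular model.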

KV1.3 [5] = molecular target: T1, KV1.3; assay: Binding kinetics of Cm28 block of KV1.3; type: cell-based
Procedure, shortened: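 Activated human peripheral T lymphocytes (PHA-stimulated PBMCs) recorded by whole-cell voltage clamp in normal Na+-based bath, pH 7.35. 15-ms pulses to +50 mV from Vh −120 mV every 15 s. Wash-in and wash-out time courses of normalized peak current fitted with single exponentials. 1/τon and 1/τoff versus toxin concentration fitted by linear regression to give kon and koff, assuming simple bimolecular binding.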

KV1.2 [6] = molecular target: T2, KV1.2; assay: Voltage dependence of activation; type: cell-based; settings: KV1.2, 2 nM Cm28
Procedure, shortened: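 CHO cells were transiently transfected with GFP-tagged hKV1.2 and recorded by whole-cell clamp 24–36 h later at 20–25°C. For G-V, 300-ms steps from −70 to +80 mV in 10 mV increments were applied, with tail currents at −120 mV normalized to the maximum. For instantaneous I-V, 200-ms ramps to +50 mV were used. Pulses were given every 15 s. Traces are three-trace averages in control and at equilibrium block.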

hKV1.1 = assay: Selectivity, patch-clamp, hKV1.1 in CHO cells; type: cell-based, human
Procedure, shortened: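 hKV1.1 (KCNA1, GFP-tagged vector) transiently transfected into CHO cells with Lipofectamine; GFP-positive cells recorded 24–36 h later by whole-cell voltage clamp. Normal bath (mM): 145 NaCl, 5 KCl, 2.5 CaCl2, 1 MgCl2, 5.5 glucose, 10 HEPES, pH 7.35. Remaining current fraction = peak current with/without 150 nM toxin at equilibrium block; mean ± SEM.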

hKV1.5 = assay: Selectivity, patch-clamp, hKV1.5 in CHO cells; type: cell-based, human; settings: 150 nM Cm28, 8–20 pulses (2–5 min), n ≥ 3
Procedure, shortened: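 Whole-cell KV1.5 currents recorded in normal bath (mM): 145 NaCl, 5 KCl, 2.5 CaCl2, 1 MgCl2, 5.5 glucose, 10 HEPES, pH 7.35. Remaining current fraction calculated as the ratio of peak currents with and without 150 nM test compound after 8–20 repeated depolarizing pulses (2–5 min). Reported as mean ± SEM, n ≥ 3.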

hKV11.1 (hERG1) = assay: Selectivity, patch-clamp, hKV11.1 in human embryonic kidney 293 cells; type: cell-based; settings: 150 nM Cm28, 8–20 pulses (2–5 min), n ≥ 3
Procedure, shortened: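 HEK293 cells stably expressing hKV11.1. Pipette (mM): 140 KCl, 2 MgCl2, 10 HEPES, 10 EGTA, pH 7.3. Step to +20 mV (1.25 s) from Vh −80 mV, then −40 mV (2 s), every 30 s. Peak tail current I/I0 at 150 nM after 8–20 pulses; n ≥ 3.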

hKCa3.1 = assay: Selectivity, patch-clamp, hKCa3.1 in CHO cells; type: cell-based, human; settings: 150 nM Cm28, 8–20 pulses (2–5 min), n ≥ 3
Procedure, shortened: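 Whole-cell KCa3.1 currents recorded with 150-ms ramps to +50 mV from −120 mV every 10 s. Bath (mM): 145 Na L-aspartate, 5 KCl, 10 HEPES, 5.5 glucose, 2.5 CaCl2, 1 MgCl2, pH 7.4. Pipette (mM): 150 K-Asp, 5 HEPES, 8.5 CaCl2, 1.0 MgCl2, pH 7.22. Peak I/I0 at 150 nM after 8–20 pulses (2–5 min); mean ± SEM, n ≥ 3.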

mKCa1.1 = assay: Selectivity, patch-clamp, mKCa1.1 in human embryonic kidney 293 cells; type: cell-based; settings: 150 nM Cm28, 8–20 pulses (2–5 min), n ≥ 3
Procedure, shortened: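 HEK293 cells stably expressing mKCa1.1 recorded in whole-cell mode in normal bath (145 NaCl, 5 KCl, 2.5 CaCl2, 1 MgCl2, 5.5 glucose, 10 HEPES mM, pH 7.35). Cells depolarized to +100 mV for 600 ms from Vh −100 mV. Peak I/I0 at 150 nM after 8–20 pulses (2–5 min); mean ± SEM, n ≥ 3.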

hNaV1.4 = assay: Selectivity, patch-clamp, hNaV1.4 in human embryonic kidney 293 cells; type: cell-based; settings: 150 nM Cm28, 8–20 pulses (2–5 min), n ≥ 3
Procedure, shortened: (§1)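 Whole-cell Na+ currents evoked by 15-ms steps to 0 mV every 10 s. Normal Na+-based bath, pH 7.35. Pipette (mM): 10 NaCl, 105 CsF, 10 HEPES, 10 EGTA, pH 7.2. Remaining peak current fraction at 150 nM after 8–20 pulses (2–5 min); mean ± SEM, n ≥ 3. NaV1.4 was recorded in HEK293 cells stably expressing the channel.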

hNaV1.5 = assay: Selectivity, patch-clamp, hNaV1.5 in CHO cells; type: cell-based, human; settings: 150 nM Cm28, 8–20 pulses (2–5 min), n ≥ 3
Procedure, shortened: as §1

hHV1 = assay: Selectivity, patch-clamp, hHV1 in CHO cells; type: cell-based, human; settings: 150 nM Cm28, 8–20 pulses (2–5 min), n ≥ 3
Procedure, shortened: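 Whole-cell proton current measured with a 1.0-s ramp to +100 mV from Vh −60 mV every 15 s. Bath (mM): 60 Na L-aspartate, 80 MES, 5.5 glucose, 6 MgCl2, pH 7.4. Pipette (mM): 90 Na L-aspartate, 80 MES, 6 MgCl2, 3.3 glucose, pH 6.17. Remaining current fraction (peak I/I0) taken at 150 nM after 8–20 pulses; mean ± SEM, n ≥ 3.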

[7] = tested on: CD40L expression in CD4^+ TEM lymphocytes; assay: Expression of CD40L; type: cell-based, human
Procedure, shortened: (§2)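 CD4+ TEM cells were isolated from healthy-donor PBMCs by negative magnetic selection and held at 1 × 10^6 cells/ml in RPMI 1640 with 10% FBS. They were pre-incubated 30 min with test peptide, then stimulated 24 h at 37°C on plate-bound anti-CD3 (OKT3, 1 µg/well) with toxin kept present. Cells were stained 20 min at 4°C with anti-CD25 and anti-CD154. Gating was FSC/SSC, 10,000 events. MFI was normalized to the stimulated untreated control. Duplicates, three donors.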

[8] = tested on: IL2R expression in CD4^+ TEM lymphocytes; assay: Expression of IL2R; type: cell-based, human
Procedure, shortened: as §2

KV channels = settings: ref Bartok et al., 2014, cited from earlier work
CD4^+ TEM lymphocytes [9] = assay: Cell viability, Zombie NIR flow cytometry; type: cell-based, human; settings: 24 h culture, 1.5 μM Cm28 or 50 nM rMgTx, quiescent or TCR-activated cells, three independent experiments
[10] = 1.5 µM Cm28, anti-CD3–activated, 24 h
[11] = US + Cm28 (1.5 µM), not exposed to anti-CD3
[12] = 5 nM rMgTx, 30 min pre-incubation, 24 h anti-CD3 stimulation, decreased to

T1 sequence (P22001 whole entry, the tested form may be a part): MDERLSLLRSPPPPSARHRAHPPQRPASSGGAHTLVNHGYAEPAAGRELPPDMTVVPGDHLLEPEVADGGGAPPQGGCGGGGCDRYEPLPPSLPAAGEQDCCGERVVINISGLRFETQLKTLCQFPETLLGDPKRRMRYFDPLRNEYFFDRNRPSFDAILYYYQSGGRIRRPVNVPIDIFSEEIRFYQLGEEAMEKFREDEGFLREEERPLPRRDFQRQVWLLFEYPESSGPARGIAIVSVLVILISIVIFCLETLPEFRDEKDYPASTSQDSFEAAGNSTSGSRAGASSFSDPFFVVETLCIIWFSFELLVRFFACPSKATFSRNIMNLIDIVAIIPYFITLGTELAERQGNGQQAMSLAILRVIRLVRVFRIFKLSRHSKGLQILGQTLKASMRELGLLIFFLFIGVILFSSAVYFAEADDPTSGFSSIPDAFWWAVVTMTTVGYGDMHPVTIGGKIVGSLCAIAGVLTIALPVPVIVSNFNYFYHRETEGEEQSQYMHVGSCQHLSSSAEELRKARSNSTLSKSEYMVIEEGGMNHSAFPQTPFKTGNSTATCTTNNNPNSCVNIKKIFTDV
T2 sequence (P16389 whole entry, the tested form may be a part): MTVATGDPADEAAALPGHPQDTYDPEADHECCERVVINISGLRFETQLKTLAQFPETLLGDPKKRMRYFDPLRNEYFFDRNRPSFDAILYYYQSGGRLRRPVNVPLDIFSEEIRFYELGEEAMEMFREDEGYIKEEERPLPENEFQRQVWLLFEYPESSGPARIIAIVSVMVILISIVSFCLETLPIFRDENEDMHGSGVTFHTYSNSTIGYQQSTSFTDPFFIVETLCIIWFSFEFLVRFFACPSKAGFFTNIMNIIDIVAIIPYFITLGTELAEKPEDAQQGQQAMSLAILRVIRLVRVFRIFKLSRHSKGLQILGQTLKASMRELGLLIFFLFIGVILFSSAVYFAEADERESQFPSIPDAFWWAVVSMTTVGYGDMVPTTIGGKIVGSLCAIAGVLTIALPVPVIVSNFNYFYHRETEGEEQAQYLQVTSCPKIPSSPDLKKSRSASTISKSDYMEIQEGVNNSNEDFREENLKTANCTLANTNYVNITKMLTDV

## CC[N+](CC)(CC)CC.[Cl-] [TEA^+, reference compound]
KV1.3 [1]; 10 mM TEA^+, KV1.3
  inhibition in peak current, perfusion control: ~50%

## [N-]=[N+]=[N-].[Na+] [NaN3, sodium azide]
CD4^+ TEM lymphocytes [2]; 50 mM NaN3
  cytotoxicity (LDH), positive control: 15%

## CC(C)[C@@H]1NC(=O)[C@@H]2CSSC[C@H](NC(=O)[C@@H](N)CCCCN)C(=O)N[C@@H](CCCNC(=N)N)C(=O)N[C@@H](CCC(=O)O)C(=O)N[C@H]3CSSC[C@H](NC(=O)[C@H](CCCCN)NC(=O)CNC(=O)[C@H](CC(N)=O)NC1=O)C(=O)N[C@@H](C(C)C)C(=O)N[C@H](C(=O)N1CCC[C@H]1C(=O)N[C@@H](C)C(=O)O)CSSC[C@H](NC(=O)[C@H](CO)NC(=O)[C@@H]1CCCN1C(=O)[C@H](CO)NC(=O)[C@H]([C@@H](C)O)NC(=O)[C@H](CC(N)=O)NC(=O)CNC3=O)C(=O)N[C@@H](Cc1ccc(O)cc1)C(=O)N[C@@H](Cc1ccccc1)C(=O)N[C@@H](CO)C(=O)NCC(=O)N[C@@H](CC(N)=O)C(=O)N2 [Cm28] (H-KCRECGNTSPSCYFSGNCVNGKCVCPA-OH; disulfide 2-18, 5-23, 12-25; N-terminus assumed)
KV1.2 [3]; KV1.2, Hill fit of dose-response, n = 3–5
  Hill coefficient (H): 1.04
KV1.2 [3]; wash-out with toxin-free solution after 2 nM Cm28, took several minutes
  recovery from block, % of control current: ~85%
KV1.3 [1]; KV1.3, Hill fit of dose-response, n = 3–5
  Hill coefficient (H): 0.93
KV1.3 [1]; read-out: inhibition of current at block equilibrium
  inhibition at 0.002 µM: ~58%
KV1.3 [1]; wash-out with toxin-free solution after 2 nM Cm28
  time for 90% recovery from block: 10 min
KV1.2 [4]
  koff: 0.0013 s⁻¹
  kon: 1.1e+06 M⁻¹ s⁻¹
KV1.3 [5]
  koff: 0.0028 ± 0.000215 s⁻¹
  kon: 1.3e+06 M⁻¹ s⁻¹
KV1.2 [6]
  shift in G-V curve / activation threshold: did not introduce any substantial shift in the G-V curve of KV1.2
hKV1.1; 150 nM Cm28, equilibrium block
  reduction of KV1.1 current: ~27%
hKV1.1; compared with KV1.2 and KV1.3
  fold less affinity for KV1.1 (vs KV1.2 and KV1.3): ~400 fold
hKV1.1; text of Discussion, high concentration ∼100× of Kd for KV1.3
  inhibition of KV1.1: did not inhibit
hKV1.5
  inhibition of KV1.5: did not inhibit
hKV11.1 (hERG1)
  inhibition of KV11.1: did not inhibit
hKCa3.1
  inhibition of KCa3.1: did not inhibit
mKCa1.1
  inhibition of KCa1.1: did not inhibit
hNaV1.4
  inhibition of NaV1.4: did not inhibit
hNaV1.5
  inhibition of NaV1.5: did not inhibit
hHV1
  inhibition of hHV1: did not inhibit
CD4^+ TEM lymphocytes [2]
  cytotoxicity (LDH): < 1%
[7]; [10]
  CD40L expression in activated cells: strongly inhibited; also recorded: significantly reduced
[7]; [11]
  CD40L expression in unstimulated cells: no change
[8]; [10]
  IL2R expression in activated cells: strongly inhibited; also recorded: significantly reduced
[8]; [11]
  IL2R expression in unstimulated cells: no change

## ChTx [reference compound]
KV1.2 [3]; 14 nM ChTx, KV1.2
  inhibition in peak current, perfusion control: ~50%
KV channels
  block of KV1.x channel subtypes: blocks more than one KV1.x channel subtypes with high affinity

## rMgTx (TIINVKCTSPKQCLPPCKAQFGQSAGAKCMNGKCKCYPH; ends and bridges not checked; cysteine pairing not given here; UniProt P40755 1-39, looked up) [reference compound]
CD4^+ TEM lymphocytes [9]
  viable cells: ≥ 90%
CD4^+ TEM lymphocytes [2]
  cytotoxicity (LDH): < 2%
[7]; [12]
  CD40L expression, normalized to stimulated non-treated control: ~51%
[8]; [12]
  IL2R expression, normalized to stimulated non-treated control: ~48%

## MgTx (TIINVKCTSPKQCLPPCKAQFGQSAGAKCMNGKCKCYPH; UniProt P40755 1-39, looked up)
KV channels
  block of KV1.x channel subtypes: blocks more than one KV1.x channel subtypes with high affinity
KV channels; listed as margatoxin
  block of KV1.x channel subtypes: blocks different KV channels
